Converted amounts (≈) assume the structure as drawn.
What was measured:
HepG2 = assay: Cytotoxicity against human HepG2 cells after 48 hrs by SRB assay; assay type: functional, cell-based; details: HepG2, 48 h
K562 = assay: Cytotoxicity against human K562 cells after 48 hrs by SRB assay; assay type: functional, cell-based; details: K562, 48 h
[1] = Selectivity index, ratio of antiviral activity against HIV1-infected human C8166 cells over cytotoxicity against human C8166 cells; assay type: toxicity, cell-based; details: uninfected and HIV-1-infected, read-out: Selectivity Index
[2] = tested on: Human immunodeficiency virus 1; assay: Antiviral activity against HIV1-infected human C8166 cells; assay type: functional, organism-based; details: Human immunodeficiency virus 1, C8166
Outline: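 Protection of C8166 cells from HIV-1 cytopathic effects, read as EC50. Run alongside the cytotoxicity measurement, with AZT as positive control.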

[3] = Cytotoxicity against human C8166 cells by MTT assay; assay type: cell-based
Outline: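 Uninfected C8166 cells scored for viability by MTT, giving CC50. Run in parallel with the HIV-1 cytopathic-effect assay, with AZT as reference.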

SMILES: CC1(C)O[C@@H]2CC(=O)O[C@@]23C[C@]24CC[C@]5(C)C(=O)[C@](C)(O)[C@]6(O)[C@H]7OC(=O)[C@](C)(O)[C@H]7O[C@@](O2)(C(=O)C4=CC[C@@H]13)[C@@H]65 [SCHIRUBRIDILACTONE E]
- IC50 (HepG2): > 5 mg/L
- IC50 (K562): > 5 mg/L
- selectivity ratio [1]: 3.1
- EC50 [2]: 66.8 mg/L (≈ 116 µM)

SMILES: C[C@@H]1C(=O)O[C@H]2[C@@H]1O[C@]13O[C@@]4(CC[C@]5(C)C(=O)[C@](C)(O)[C@@]2(O)[C@H]15)C[C@]12OC(=O)C[C@H]1OC(C)(C)[C@@H]2[C@@H](O)C[C@H]4C3=O [SCHIRUBRIDILACTONE A]
- IC50 (HepG2): > 5 mg/L
- IC50 (K562): > 5 mg/L
- selectivity ratio [1]: 5.1
- EC50 [2]: 30.1 mg/L (≈ 52.2 µM)

SMILES: C[C@@H]1C(=O)O[C@H]2[C@@H]1O[C@]13O[C@@]4(CC[C@]5(C)C(=O)[C@@H](C)[C@H]2[C@H]15)C[C@]12OC(=O)C[C@H]1OC(C)(C)[C@@H]2C[C@@H]1O[C@@]14C3=O [SCHIRUBRIDILACTONE D]
- IC50 (HepG2): > 5 mg/L
- IC50 (K562): > 5 mg/L
- selectivity ratio [1]: 2.2
- EC50 [2]: 80.8 mg/L (≈ 149 µM)

SMILES: C[C@@H]1C(=O)[C@@]2(C)CC[C@]34C[C@]56OC(=O)C[C@H]5O[C@@](C)(CO)[C@@H]6CC[C@@]3(O)C(=O)[C@@]3(O[C@]5(C[C@H](C)C(=O)O5)[C@@H]1[C@H]32)O4 [SCHIRUBRIDILACTONE C]
- selectivity ratio [1]: 8.7
- EC50 [2]: 14.3 mg/L (≈ 25.5 µM)

SMILES: CC1=C[C@H]([C@H]2O[C@]34C(=CC[C@@H]3[C@@H]2C)[C@@H]2[C@H](O)C[C@H]3C(C)(C)O[C@@H]5CC(=O)O[C@@]53C[C@@]2(O)C[C@@H]4O)OC1=O [SCHIRUBRIDILACTONE F]
- IC50 (HepG2): > 5 mg/L
- IC50 (K562): > 5 mg/L
- selectivity ratio [1]: 3.5
- EC50 [2]: 50.1 mg/L (≈ 97 µM)

SMILES: Cc1cn([C@H]2C[C@H](N=[N+]=[N-])[C@@H](CO)O2)c(=O)[nH]c1=O [ZIDOVUDINE]
- CC50 [3]: > 200 mg/L

SMILES: C/C(=C/[C@H]1O[C@]23O[C@@]4(CC[C@]5(C)C(=O)[C@](C)(O)[C@H]1[C@H]25)C[C@]12OC(=O)C[C@H]1OC(C)(C)[C@@H]2CC=C4C3=O)C(=O)O [SCHIRUBRIDILACTONE B]
- IC50 (HepG2): > 5 mg/L
- IC50 (K562): > 5 mg/L
- selectivity ratio [1]: 9
- EC50 [2]: 15.2 mg/L (≈ 28 µM)
